In ChEMBL document CHEMBL1137852, “Novel fluoro- and hydroxyl-containing jasmonate derivatives as highly efficient elicitors in suspension cultures of Taxus chinensis” (2004):

What was measured:
Assay type in all cases: functional
[1] = Eliciting activity on Tc (taxuyunnanine C) content in cell cultures of Taxus chinensis
Summary of the method: (§1)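 T. chinensis suspension cells grown in 50 mL medium in 250-mL flasks. Elicitor added on day 7 after inoculation in ethanol (1 µL per mL medium); controls received an equal volume of ethanol. Tc measured by reverse-phase HPLC and expressed as mg per g dry cells; maximum content within 21 days reported. Triplicate cultures, mean ± S.D.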

[2] = Eliciting activity on Tc (taxuyunnanine C) production in cell cultures of Taxus chinensis
Summary of the method: (§2)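 T. chinensis suspension cells grown in 50 mL medium in 250-mL flasks. Elicitor added on day 7 post-inoculation in ethanol (1 µL per mL medium); controls received an equal volume of ethanol. Tc quantified by reverse-phase HPLC; maximum volumetric production (mg/L) within 21 days reported. Triplicate cultures, mean ± S.D.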

[3] = Effect on Tc (taxuyunnanine C) content in cell cultures of Taxus chinensis at a concentration of 100 uM; summary of the method: as §1
[4] = Effect on Tc (taxuyunnanine C) content in cell cultures of Taxus chinensis; summary of the method: as §1
[5] = Effect on Tc (taxuyunnanine C) production in cell cultures of Taxus chinensis at a concentration of 0 uM; summary of the method: as §2
[6] = Effect on Tc (taxuyunnanine C) content in cell cultures of Taxus chinensis at a concentration of 0 uM; summary of the method: as §1
[7] = Effect on Tc (taxuyunnanine C) production in cell cultures of Taxus chinensis at a concentration of 10 uM; summary of the method: as §2
[8] = Effect on Tc (taxuyunnanine C) content in cell cultures of Taxus chinensis at a concentration of 10 uM; summary of the method: as §1
[9] = Effect on Tc (taxuyunnanine C) production in cell cultures of Taxus chinensis at a concentration of 100 uM; summary of the method: as §2
[10] = Effect on Tc (taxuyunnanine C) production in cell cultures of Taxus chinensis at a concentration of 1 uM; summary of the method: as §2
[11] = Effect on Tc (taxuyunnanine C) content in cell cultures of Taxus chinensis at a concentration of 1 uM; summary of the method: as §1
[12] = Effect on Tc (taxuyunnanine C) content in cell cultures of Taxus chinensis at a concentration of 500 uM; summary of the method: as §1
[13] = Effect on Tc (taxuyunnanine C) production in cell cultures of Taxus chinensis at a concentration of 500 uM; summary of the method: as §2
[14] = Effect on Tc (taxuyunnanine C) production in cell cultures of Taxus chinensis; summary of the method: as §2

| SMILES | Activity [1] | Activity [2] | other results |
| --- | --- | --- | --- |
| CC/C=C/CC1C(=O)CCC1CC(=O)OCC(F)(F)C(F)(F)F (centres undefined) | 38.22 mg/g DW | 480.5 mg/L |  |
| CC/C=C/CC1C(=O)CCC1CC(=O)OCCO (centres undefined) | 38.1 mg/g DW | 464 mg/L |  |
| CC/C=C/CC1C(=O)CCC1CC(=O)OCC(F)(F)F (centres undefined) | 34.94 mg/g DW | 440.3 mg/L |  |
| CC/C=C/CC1C(=O)CCC1CC(=O)OCC(O)CO (centres undefined) |  |  | Activity [3]: 43.2 mg/g DW; Activity [4]: 47.2 mg/g DW; Activity [5]: 128 mg/L; Activity [6]: 9.4 mg/g DW; Activity [7]: 358 mg/L; Activity [8]: 27 mg/g DW; Activity [9]: 544 mg/L; Activity [10]: 160 mg/L; Activity [11]: 11.6 mg/g DW; Activity [12]: 49.8 mg/g DW; Activity [13]: 522 mg/L; Activity [14]: 550 mg/L |
| CC/C=C/CC1C(=O)CCC1CC(=O)OC (centres undefined) | 29.2 mg/g DW | 386 mg/L |  |
| CC/C=C/CC1C(=O)CCC1CC(=O)OCCC (centres undefined) | 27.9 mg/g DW | 357 mg/L |  |
| CC/C=C/CC1C(=O)CCC1CC(=O)OCCOCCO (centres undefined) | 31.4 mg/g DW | 417 mg/L |  |
